Experimental data pooled from the literature.
Each line is one published result; the experiments were not run side by side.
Observed: enzyme activity
Mode: inhibitor
PDGFRA: Platelet-derived growth factor receptor alpha (PDGFRA, Homo sapiens, UniProt P16234)
PDGFRA V561D: Platelet-derived growth factor receptor alpha (PDGFRA, Homo sapiens, UniProt P16234, V561D)

Compound	target	method	concentration	inhibition [%]
COc1cc2nccc(Oc3ccc(NC(=O)c4c5n(n(-c6ccc(F)cc6)c4=O)CCCC5)cc3)c2cc1OC	PDGFRA		0.1 µM	30
COc1cc2ncnc(Nc3ccc(Oc4ccccc4)c(C)c3C)c2cc1OC	PDGFRA V561D		1 µM	7
COc1cc(-c2cc(-c3ccc(N4CCNCC4)cc3)cnc2N)cc(OC)c1OC	Platelet-derived growth factor receptor alpha (PDGFRA, Homo sapiens, UniProt P16234, T674I)		0.1 µM	2
CNC(=O)c1cc(Oc2ccc(NC(=O)Nc3ccc(Cl)c(C(F)(F)F)c3)cc2)ccn1	PDGFRA		0.3 µM	35
CNC(=O)c1cc2c(Oc3ccc(NC(=O)C4(C(=O)Nc5ccc(F)cc5)CC4)cc3)ccnc2cc1OC	Platelet-derived growth factor receptor alpha (PDGFRA, Homo sapiens, UniProt P16234, D842V)	radiometric	1 µM	73
CC/C(=N\NC(=O)NCc1cccc(O)c1)c1ccc(O)c(C)c1O	PDGFRA		0.1 µM	6.7
COc1cc2ncnc(Nc3ccc(Oc4ccccc4)cc3C)c2cc1OC	PDGFRA V561D		1 µM	20
CN1CC(Oc2cnc(C#N)cc2-c2ccn3nc(NC(=O)C4CC4)cc3c2)C1	PDGFRA		1 µM	4
CNCc1ccc(-c2cc(-c3nc(-c4ccc(S(=O)(=O)C(C)C)cc4)cnc3N)on2)cc1	PDGFRA		2 µM	9
O=C(CSc1nc2nccnc2c(=O)n1CCc1ccccc1)Nc1nccs1	PDGFRA		10 µM	16
